# Measurements pooled from the literature.
# Compare with care: the assays were run in different laboratories.
# Target: Tyrosine-protein kinase receptor TYRO3 (TYRO3, Homo sapiens, UniProt Q06418)
# One construct used (Q06418 41-890): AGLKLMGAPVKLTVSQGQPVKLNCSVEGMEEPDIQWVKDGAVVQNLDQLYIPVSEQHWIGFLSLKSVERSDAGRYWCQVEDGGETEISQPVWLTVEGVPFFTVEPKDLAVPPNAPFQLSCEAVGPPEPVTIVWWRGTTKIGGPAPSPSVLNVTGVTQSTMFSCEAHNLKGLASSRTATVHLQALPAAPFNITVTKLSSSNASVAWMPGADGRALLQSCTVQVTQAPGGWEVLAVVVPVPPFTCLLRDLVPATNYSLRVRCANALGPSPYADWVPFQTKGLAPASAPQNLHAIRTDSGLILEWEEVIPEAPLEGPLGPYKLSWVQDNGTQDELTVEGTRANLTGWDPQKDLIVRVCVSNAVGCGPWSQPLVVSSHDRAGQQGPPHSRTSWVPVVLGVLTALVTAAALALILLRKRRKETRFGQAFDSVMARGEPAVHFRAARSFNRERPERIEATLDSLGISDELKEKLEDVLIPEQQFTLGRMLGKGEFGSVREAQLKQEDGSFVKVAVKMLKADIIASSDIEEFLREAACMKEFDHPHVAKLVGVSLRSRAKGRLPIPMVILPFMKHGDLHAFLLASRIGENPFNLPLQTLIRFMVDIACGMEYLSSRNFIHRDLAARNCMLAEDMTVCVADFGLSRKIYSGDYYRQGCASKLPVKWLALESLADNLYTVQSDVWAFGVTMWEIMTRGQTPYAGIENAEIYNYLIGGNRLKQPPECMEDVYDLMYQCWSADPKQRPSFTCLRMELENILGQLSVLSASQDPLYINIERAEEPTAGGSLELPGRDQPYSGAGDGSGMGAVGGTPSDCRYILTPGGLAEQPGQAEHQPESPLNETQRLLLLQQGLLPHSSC
Compound,assay,conditions,remaining binding [%]
CNCc1ccccc1-c1csc([C@H](C)Nc2nc(C)nc3cc(OC)c(OC)cc23)c1,"cell-free assay, competition with immobilised ligand",1 µM,100
COc1cnc(Nc2cccc(S(N)(=O)=O)c2)nc1N1CCN(c2ccccc2)CC1,"binding, competition with immobilised ligand",1 µM,72
c1cnn2ncc(-c3ccnc(N4CCC45COC5)n3)c2c1,binding,1 µM,73
O=C(NCC1CCOCC1)c1n[nH]cc1NC(=O)c1c(F)cccc1F,"binding, competition with immobilised ligand",1 µM,99
CCc1ccccc1C(=O)Nc1n[nH]c2c(C)c(F)c(C3C(C#N)=C(C)N(C)C(C)=C3C#N)cc12,"cell-free assay, competition with immobilised ligand",1 µM,100
N[C@H]1CCN(c2nccc(-c3cnn4ncccc34)n2)C1,binding,1 µM,88
C[C@H](c1ccc(F)cc1)N(Cc1cccc(C(=O)O)c1)C(=O)c1cnc2ccccc2c1,"cell-free assay, competition with immobilised ligand",1 µM,100
O=C(c1ccc(Nc2ncc(Cl)c(-c3cc4ccccc4s3)n2)cc1)N1CCC(N2CCCC2)CC1,"binding, competition with immobilised ligand",1 µM,44
COc1ccnn2ncc(-c3ccnc(N(C)C)n3)c12,binding,1 µM,100
CCC(=N\O)/C(C)=C/c1ccc(F)cc1,"cell-free assay, competition with immobilised ligand",1 µM,100
C=CC(=O)N1CCC(C(=O)NCC(=O)N2CCN(c3nc(-c4cnc(N)nc4C(F)F)nc(N4CCOCC4)n3)CC2)CC1,"binding, competition with immobilised ligand",1 µM,100
CCN1CCN(Cc2ccc(C(=O)Nc3ccc(C)c(Oc4ccc5c(c4)CC(=O)N5)c3)cc2C(F)(F)F)CC1,"binding, competition with immobilised ligand",1 µM,100
Cc1c(NC(=O)c2cc(C(N)=O)nc3cc(F)ccc23)c(C(F)(F)F)nn1Cc1ccc(C#N)cc1,"cell-free assay, competition with immobilised ligand",1 µM,81
CN(C)c1nccc(-c2cnc3ncccn23)n1,binding,1 µM,100
O=C(NCCCN1CCOCC1)c1ccc(Nc2nccc(-c3cc4ccccc4s3)n2)cc1,"binding, competition with immobilised ligand",1 µM,90
CN(C)c1nccc(-c2cnn3ncccc23)n1,binding,1 µM,75
FC(F)(F)Oc1cccc(-c2cnc3ccc(-c4ccncc4)nn23)c1,"cell-free assay, competition with immobilised ligand",5 µM,83
O=C(c1ccc(Nc2ncc(Cl)c(-c3ccc(Cl)s3)n2)cc1)N1CCC(N2CCCC2)CC1,"binding, competition with immobilised ligand",1 µM,57
CN(CCCC(F)(F)F)c1nccc(-c2cnn3ncccc23)n1,binding,1 µM,93
Cn1nc(C(=O)NCc2ccc(C(=O)O)cc2)cc1-c1ccc2[nH]ccc2c1,"cell-free assay, competition with immobilised ligand",0.1 µM,100
C[C@H]1CCN(c2nccc(-c3cnn4ncccc34)n2)C1,binding,1 µM,100
Nc1ncc2c(n1)-c1c([nH]c3ccc(C#CC4CC4)cc13)CCCC2,"binding, competition with immobilised ligand",1 µM,100
